Screening results from PubChem.
Most compounds without a hit are left out; they make up all but 2.9% or so of the library.
Kir21 inh – Kir2.1 (mouse) channel inhibition; HEK293-Kir2.1, FluxOR thallium flux fluorescence; stronger effect = lower value; B-score at 10 µM; actives 0.85% (n = 310,000);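 active means fluorescence ratio B-score at or below minus 3 SD of library scores, with starting-brightness B-score within 2 SD, cut at about -4.2 in these data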;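 further: channel flux triggered by added potassium and thallium sulfate stimulus; B-score of peak minus minimum fluorescence over baseline after thallium stimulus; more negative B-score means stronger Kir2.1 block with less thallium influx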
TRPC6 inh – blocks the mouse TRPC6 cation channel; actives 1.1% (n = 310,000); AID 2553; B-score at 10 µM; HEK293-TRPC6, membrane potential dye, ACh-evoked depolarization; stronger effect = lower value;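 active means B-score under library mean minus 3 SD, initial fluorescence not abnormally high, positive integrated signal ratio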;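 further: B-score derived from integrated fluorescence ratio over the kinetic read; more negative B-score means stronger inhibition of depolarization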
Target sequence (Q61143 whole entry, looked up): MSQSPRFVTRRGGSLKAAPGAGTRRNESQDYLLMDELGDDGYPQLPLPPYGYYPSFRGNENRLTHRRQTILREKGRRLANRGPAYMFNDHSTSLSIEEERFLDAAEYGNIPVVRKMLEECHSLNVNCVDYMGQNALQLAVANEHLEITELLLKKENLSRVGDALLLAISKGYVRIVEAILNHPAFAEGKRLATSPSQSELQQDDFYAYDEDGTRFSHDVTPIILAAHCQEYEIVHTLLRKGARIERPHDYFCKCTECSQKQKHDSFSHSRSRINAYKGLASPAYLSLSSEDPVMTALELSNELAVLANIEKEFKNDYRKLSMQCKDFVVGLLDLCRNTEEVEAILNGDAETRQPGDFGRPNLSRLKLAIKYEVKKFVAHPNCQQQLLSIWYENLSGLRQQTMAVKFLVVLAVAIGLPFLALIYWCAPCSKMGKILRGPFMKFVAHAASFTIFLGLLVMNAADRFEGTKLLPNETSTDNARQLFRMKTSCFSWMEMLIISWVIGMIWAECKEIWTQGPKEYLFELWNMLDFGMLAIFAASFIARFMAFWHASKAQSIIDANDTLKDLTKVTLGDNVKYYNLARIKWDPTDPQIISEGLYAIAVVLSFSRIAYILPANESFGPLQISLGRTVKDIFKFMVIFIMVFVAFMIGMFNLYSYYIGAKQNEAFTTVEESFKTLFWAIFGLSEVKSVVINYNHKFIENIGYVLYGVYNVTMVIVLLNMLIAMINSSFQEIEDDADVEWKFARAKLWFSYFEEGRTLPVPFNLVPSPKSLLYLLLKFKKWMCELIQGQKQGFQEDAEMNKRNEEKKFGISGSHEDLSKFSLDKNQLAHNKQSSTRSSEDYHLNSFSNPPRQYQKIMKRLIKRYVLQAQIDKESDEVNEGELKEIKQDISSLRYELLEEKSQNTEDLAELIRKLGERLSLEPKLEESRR
TRPC4 agonist – activators of mouse TRPC4 channel; Q9QUQ5; AID 2237; actives 0.49% (n = 310,000); B-score at 10 µM; HEK293 TRPC4beta/mu-opioid, Fluo4 calcium fluorescence; stronger effect = higher value;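 active means B-score above 5 SD of library B-scores, and initial fluorescence ratio not above library mean plus 5 SD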;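 further: positive B-score marks a calcium rise read as TRPC4 activation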
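Assay system: HEK293 stable line with TRPC4beta plus mu-opioid receptor. Times: dye 45 min RT, read 110 s. Measured by: kinetic Fluo4 calcium fluorescence. Measure: B score of integrated ratio. Controls: assay buffer as low control, maximal DAMGO as high control.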
TRPC6 act – activators of mouse TRPC6 channel; Q61143; HEK293-TRPC6 membrane potential dye fluorescence; stronger effect = higher value; B-score at 10 µM; actives 0.13% (n = 310,000);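 active means B-score of the integrated fluorescence ratio above library mean plus 3 SD, and starting fluorescence ratio within library mean plus 5 SD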;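 further: higher score means more depolarization so channel activation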
TRPC4 PAM – allosterically enhances the mouse TRPC4 cation channel; Q9QUQ5; HEK293 TRPC4beta/mu-opioid, DAMGO EC20, Fluo-4 Ca2+ flux; stronger effect = higher value; actives 0.42% (n = 310,000); B-score at 10 µM; AID 2227;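 active means B-score of calcium response area above 5 SD of library B-scores, with initial fluorescence ratio within 5 SD of library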;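 further: B-score of integrated fluorescence ratio over time as area under calcium response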
TRPC4 inh – inhibitors of mouse TRPC4 channel | HEK293 TRPC4beta/mu-opioid, DAMGO-evoked Fluo4 calcium flux; stronger effect = lower value | B-score at 10 µM | actives 0.39% (n = 300,000);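 active means B-score over 3 SD under the library average, no early fluorescence shift, positive overall ratio signal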
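Assay system: HEK293 cells with stable TRPC4beta plus mu-opioid receptor expression; Probe or stimulus: DAMGO in two steps, submaximal then maximal; Dosing: single-point compound dosing; Measured by: Fluo4 calcium-dye fluorescence, kinetic read; Read-out basis: B score from integrated Fluo4 fluorescence ratio.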
Active calls of the source: *; i = inactive.

SMILES	Kir21 inh	TRPC6 inh	TRPC4 agonist	TRPC6 act	TRPC4 PAM	TRPC4 inh
Cc1ccc(CN2CCN(/N=C/C=C/c3ccccc3[N+](=O)[O-])CC2)cc1	-0.78	i	i	i	14*	i
Cc1nn(C)cc1C(C(=O)NC1CCCCC1)N(C(=O)Cc1cccs1)c1ccc(C(C)C)cc1 (configuration not stated)	0.51	i	44*	i	i	i
COc1ccc(/C=C2\SC(=S)N(CC(=O)OCC(=O)Nc3cc(Cl)cc(Cl)c3)C2=O)cc1	-0.01	i	i	i	i	i
CC(C)N(C(=O)CSc1nnc(-c2cc3ccccc3cc2O)n1Cc1ccco1)C(C)C	0.05	i	i	i	i	i
CC1CCc2sc3ncnc(N4CCOCC4)c3c2C1 (configuration not stated)	-1.1	i	i	i	i	-6*
Cc1ccc(-c2cn(-c3ccccc3)c3[n+]2CCCS3)cc1	1.9	i	i	i	i	i
O=C1COc2ccc(C(=O)COc3ccc(Cl)cc3Br)cc2N1	0.97	i	i	i	i	i
Cc1ccc(S(=O)(=O)N2CCC(C(=O)OCC(=O)N3CCCC(C)C3)CC2)cc1C (configuration not stated)	-0.42	i	i	i	i	i
COc1ccc(C(=O)NC(=S)NNC(=O)[C@H]2C[C@@H]2c2ccccc2)cc1OC	0.31	i	i	i	i	i
N#CCCN(C(=S)NC(=O)c1ccco1)c1ccccc1F	1.2	i	i	i	i	i
COc1ccc(C2(c3ccc(O)cc3O)CC(c3ccccc3Cl)NC(=S)N2)cc1 (configuration not stated)	0.96	i	i	i	11*	i
COc1ccc(CCNC(=O)Cn2cnc3c(cnn3C(C)(C)C)c2=O)cc1OC	0.67	i	i	i	26*	i
O=C(NCCCOc1cccc(CN2CCCCC2)c1)c1ccc(Cl)c(Cl)c1	-3	i	i	i	i	i
COc1cc(C(=O)OCC(=O)NC(N)=O)cc(CN2C(=O)c3ccccc3C2=O)c1OC	0.08	i	i	i	i	i
Cc1ccc(OC(=O)CCC(=O)NC(C)c2ccccc2)cc1 (configuration not stated)	-1.4	i	i	i	i	i
COc1cc(CN2CCc3c([nH]c4ccccc34)C2)cc(OC)c1	-4.2*	i	i	i	i	i
Cc1cc(C)cc(C(=O)NN2CCN(C)CC2)c1	-0.51	i	i	i	i	i
O=C(O)CC(CC(=O)N1CCN(C(=O)c2ccco2)CC1)c1ccccc1 (configuration not stated)	-0.42	i	i	i	i	i
Cc1c(C(=O)NCCc2ccccc2)oc2ccccc12	0.92	i	i	i	22*	i
CN(Cc1ccccc1F)C(=O)c1ccc2c(=O)n3c(nc2c1)CCC3	-1.7	i	i	i	i	i
COc1ccc(-c2nc(-c3cccs3)c(-c3cccs3)[nH]2)cc1O	-5.6*	i	i	i	i	i
C/C=C/C(=O)Nc1cccc(C2=NOC3(C2)C[C@@H](C(N)=O)N(C(=O)C(c2ccccc2)c2ccccc2)C3)c1 (some centres not stated)	0.95	i	i	i	i	i
COc1cccc(-c2nc(NCCN3CCOCC3)c3ccccc3n2)c1O	-0.12	i	i	i	i	i
CC(C)CCn1c(N2CCN(c3cccc(Cl)c3)CC2)nc2c1c(=O)[nH]c(=O)n2C	0.1	i	i	i	16*	i
O=S(=O)(NCCCc1ccccc1)c1ccc(Cl)cc1	-4.8*	i	i	i	i	i
SMILES	Kir21 inh	TRPC6 inh	TRPC4 agonist	TRPC6 act	TRPC4 PAM	TRPC4 inh
CCCCn1c(SCC(=O)c2ccc3c(c2)OCCO3)nnc1-c1ccoc1C	-5*	i	i	i	i	i
O=C(COc1ccc(C(=O)c2ccccc2)cc1)NCc1ccc(F)cc1	-2.3	i	i	i	i	i
FC(F)(F)c1cnc(COc2cc(Cl)cc(Cl)c2)c(Cl)c1	-0.05	i	i	i	i	i
CC(C(=O)NCCCc1ccccc1)n1cccc1C(=O)c1ccccc1 (configuration not stated)	-6.4*	i	i	i	i	i
O=C(c1cc(-c2cccs2)nn1-c1ccccc1)N1CCN(S(=O)(=O)c2ccccc2)CC1	-0.17	i	i	i	i	i
Cc1ccccc1CN(C)CC(=O)Nc1ccccc1Oc1ccccc1	0.25	i	i	i	i	i
CCn1c(SCc2nc(-c3ccc(Cl)cc3)no2)nnc1-c1ccco1	-4.7*	i	i	i	i	i
Cc1ccc(S(=O)(=O)N2CCCC(C(=O)NCCc3ccc(S(N)(=O)=O)cc3)C2)cc1 (configuration not stated)	-1.7	i	i	i	i	i
CCOC(=O)C1=C(C)NC(=O)CC1c1cc2c(cc1[N+](=O)[O-])OCO2 (configuration not stated)	-0.28	i	i	i	i	-7*
Cc1ccc(S(=O)(=O)N(Cc2ccccc2)Cc2ccco2)cc1	-5*	i	i	i	14*	i
O=C(Nc1ccc2c(c1)OCO2)N1CCN(c2ncc(C(F)(F)F)cc2Cl)CC1	-1.9	i	55*	i	i	i
CN[C@@H]1CC[C@H](c2ccc(Cl)c(Cl)c2)c2ccccc21	-5.8*	i	i	i	14*	i
COc1ccc(CN2CCCC(C(=O)N3CCc4ccccc4C3)C2)cc1OC (configuration not stated)	-3.5	i	i	i	i	i
OC(COc1ccc(CN2CCCCO2)cc1)CN1CCCCC1 (configuration not stated)	-0.67	i	i	i	i	i
CCc1ccc(CN(C)C(=O)CC2C(=O)NCCN2Cc2ccoc2)cc1 (configuration not stated)	1.7	i	i	i	i	i
CCCCc1cc(O)c(CCCC)c(O)c1	-1.3	i	65*	i	11*	i
C/C(=N/NC(=O)c1nnn(-c2nonc2N)c1COc1ccccc1)c1ccc(O)cc1	-1.3	i	i	i	i	i
CCCCN(CC)CCCNC(=O)c1cc2cc3ccc(C)cc3nc2o1	0.29	i	i	i	16*	i
C/C(N)=C(/C#N)C(=O)COC(=O)c1ccccc1C(=O)c1ccc(C)cc1	-5.1*	i	i	i	i	i
